In ChEMBL document CHEMBL4706506 (Eur J Med Chem, 2020):
Active and inactive are the calls of the source. The calls are words filed in the database; no cut-off is given here.

Experiments:
[1] = test system: HeLa; assay: Antiproliferative activity against human HeLa cells assessed as inhibition of cell proliferation measured after 48 hrs by CCK-8 assay; format: functional, cell-based
Method in brief: (§1)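 RPMI-1640 with 10% FBS, 37 °C, 5% CO2. Cells seeded at 1-3 × 10^4/well and exposed to 0.00098–64 μM (nine 4-fold steps) or 0.1% DMSO vehicle for 48 h. CCK-8 then added for 4 h; absorbance read at 450 nm. IC50 taken from dose–response curves; mean ± SD of three independent experiments.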

[2] = test system: MCF7; assay: Antiproliferative activity against human MCF7 cells assessed as inhibition of cell proliferation measured after 48 hrs by CCK-8 assay; format: functional, cell-based; conditions: MCF7, 48 h
[3] = test system: A549; assay: Antiproliferative activity against human A549 cells assessed as inhibition of cell proliferation measured after 48 hrs by CCK-8 assay; format: functional, cell-based; conditions: A549, 48 h; method in brief: as §1
[4] = test system: HCT-116; assay: Antiproliferative activity against human HCT-116 cells assessed as inhibition of cell proliferation measured after 48 hrs by CCK-8 assay; format: functional, cell-based; conditions: HCT-116, 48 h; method in brief: as §1
[5] = test system: B16-F0; assay: Antiproliferative activity against mouse B16-F0 cells assessed as inhibition of cell proliferation measured after 48 hrs by CCK-8 assay; format: functional, cell-based; conditions: B16F0, 48 h; method in brief: as §1
[6] = test system: B16-F0; assay: Induction of microtubule destabilization in mouse B16-F0 cells assessed as short and wrapped structure at 160 nM measured after 6 hrs by DAPI staining based immunofluorescent assay relative to control; format: cell-based
[7] = test system: B16-F0; assay: Stabilization of microtubules in mouse B16-F0 cells at 40 nM measured after 6 hrs by DAPI staining based Immunofluorescent assay relative to control; format: cell-based
Method in brief: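 Fixed in 4% paraformaldehyde, permeabilized with 0.5% Triton X-100 for 15 min, goat serum blocked. Anti-tubulin antibody 2 h at 4 °C, then fluorescent secondary antibody and DAPI nuclear counterstain. Imaged by confocal microscopy.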

[8] = test system: B16-F0; assay: Antitumour activity against mouse B16-F0 cells transplanted in C57/BL mouse assessed as decrease in tumour weight at 10 mg/kg, ip measured after 16 days in relative to control; format: functional; parameters: scale not given: the % may be the effect or the level left; conditions: time 16 day
[9] = test system: B16-F0; assay: Antitumour activity against mouse B16-F0 cells transplanted in C57/BL mouse assessed as decrease in tumour volume at 10 mg/kg, ip measured after 16 days in relative to control; format: functional; parameters: scale not given: the % may be the effect or the level left; conditions: time 16 day
[10] = Toxicity in C57/BL mouse […] with mouse B16-F0 cells assessed as body weight loss at 10 to 20 mg/kg, ip measured after 16 days in relative to control; format: organism-based; conditions: in vivo, 384 h, dose 10-20 mg/kg, time 16 day
[11] = Toxicity in C57/BL mouse […] with mouse B16-F0 cells assessed as liver histology at 10 to 20 mg/kg, ip measured after 16 days by H and E staining method in relative to control; format: organism-based; conditions: in vivo, 384 h, dose 10-20 mg/kg, time 16 day
[12] = Metabolic stability in human liver microsomes assessed as half life in presence of NADPH at 0.5 uM measured after 4 hrs by LC/MS method; format: ADME, Microsome
[13] = Metabolic stability in mouse liver microsomes assessed as half life in presence of NADPH at 0.5 uM measured after 4 hrs by LC/MS method; format: ADME, Microsome
[14] = Inhibition of pig brain tubulin polymerization measured by light scattering based spectrophotometer method; format: tissue-based, Sus scrofa
Method in brief: (§2)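 Porcine brain tubulin purified by three assembly/disassembly cycles and phosphocellulose chromatography. Mixed with graded compound concentrations in PEM (100 mM PIPES, 1 mM EGTA, 1 mM MgCl2) with 1 mM GTP and 5% glycerol. Polymerization followed at 37 °C by light scattering at 340 nm; variants ran at 30 °C, or with 5 min preincubation before GTP addition. IC50 reported.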

[15] = Binding affinity to pig brain tubulin at 30 degree C without preincubation; format: tissue-based, Sus scrofa; method in brief: as §2
[16] = Binding affinity to pig brain tubulin at 37 degree C without preincubation; format: tissue-based, Sus scrofa; method in brief: as §2
[17] = Binding affinity to pig brain tubulin at 37 degree C preincubated for 5 mins; format: tissue-based, Sus scrofa; method in brief: as §2
[18] = test system: MCF7; assay: Induction of cell cycle arrest in human MCF7 cells assessed as accumulation of cells at G2/M phase measured after 48 hrs by FACS Calibur flow cytometry in relative to control; format: functional, cell-based
Method in brief: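 MCF-7 cells plated for 24 h, then exposed to compound (5 or 10 nM; DMSO control) for 48 h. Fixed in 70% ethanol at 4 °C for 12 h, then RNase A and propidium iodide staining for 30 min. DNA content measured by flow cytometry.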

Row | SMILES | IC50 [1] [µM] | IC50 [2] [µM] | IC50 [3] [µM] | IC50 [4] [µM] | IC50 [5] [µM] | further results
1 | COc1ccc(-c2cc3nccc(-c4cc(OC)c(OC)c(OC)c4)n3n2)cc1 | 0.373 | 0.125 | 0.376 | 0.404 | 1.41 | 
2 | COc1ccc(-c2cc3nccc(-c4cc(OC)c(OC)c(OC)c4)n3n2)cc1F | 0.236 | 0.183 | 0.545 | 2.84 | 3.95 | 
3 | COc1cc(-c2ccnc3cc(-c4c[nH]c5ccccc45)nn23)cc(OC)c1OC | 0.195 | 0.085 | 0.029 | 0.035 | 0.04 | 
4 | COc1cc(-c2ccnc3cc(-c4ccc(CO)cc4)nn23)cc(OC)c1OC | 0.456 | 1.07 | 1.1 | 0.861 | 1.09 | 
5 | COc1cc(-c2ccnc3cc(-c4ccc(C)c(C)c4)nn23)cc(OC)c1OC | 0.241 | 0.026 | 0.272 | 0.261 | 0.391 | 
6 | COc1cc(-c2ccnc3cc(-c4ccc(Cl)cc4)nn23)cc(OC)c1OC | 1.49 | 2.32 | 3.06 | 3.33 | 4.09 | 
7 | COc1cc(-c2ccnc3c(-c4c[nH]c5ccccc45)cnn23)cc(OC)c1OC | > 10 | > 10 | > 10 | > 10 | > 10 | 
8 | CCn1c2ccccc2c2cc(-c3cc4nccc(-c5cc(OC)c(OC)c(OC)c5)n4n3)ccc21 | 0.16 | 0.242 | 0.643 | 1.53 | 1.8 | 
9 | COc1cc(-c2ccnc3cc(-c4ccc(N(C)C)cc4)nn23)cc(OC)c1OC | 0.378 | 0.044 | 1.1 | 2.05 | 0.702 | 
10 | COc1cc2c(c(OC)c1OC)-c1ccc(OC)c(=O)cc1[C@@H](NC(C)=O)CC2 [COLCHICINE] | 0.081 | 0.018 | 0.107 | 0.042 | 0.087 | Activity [6]: Active
11 | C=Cc1ccc(-c2cc3nccc(-c4cc(OC)c(OC)c(OC)c4)n3n2)cc1 | 0.882 | 0.193 | 1.03 | 1.05 | 0.788 | 
12 | COc1cc(-c2ccnc3cc(-c4cnn(C)c4)nn23)cc(OC)c1OC | 1.83 | 0.274 | 1.15 | 2.11 | 1.24 | 
13 | COc1cc(-c2cc3nccc(-c4c[nH]c5ccccc45)n3n2)cc(OC)c1OC | > 10 | > 10 | > 10 | > 10 | > 10 | 
14 | COc1cc(-c2ccnc3cc(-c4ccc(C(C)=O)cc4)nn23)cc(OC)c1OC | 1.81 | 5.23 | 4.1 | 4.39 | 3.93 | 
15 | COc1cc(-c2ccnc3cc(-c4ccc5ccn(C)c5c4)nn23)cc(OC)c1OC | 0.187 | 0.074 | 0.829 | 1.04 | 0.657 | 
16 | COc1cc(-c2ccnc3cc(-c4ccc(F)cc4)nn23)cc(OC)c1OC | 5.84 | 1.28 | 3.8 | 5.03 | 4.54 | 
17 | CC(=O)O[C@H]1C(=O)[C@@]2(C)[C@H]([C@H](OC(=O)c3ccccc3)[C@]3(O)C[C@H](OC(=O)[C@H](O)[C@@H](NC(=O)c4ccccc4)c4ccccc4)C(C)=C1C3(C)C)[C@]1(OC(C)=O)CO[C@@H]1C[C@@H]2O [PACLITAXEL] | 0.041 |  |  |  | 0.021 | Activity [7]: Active; Activity [8]: 60.4%; Activity [9]: 63.8%; Activity [10]: Non-Toxic; Activity [11]: Non-Toxic
18 | COc1cc(-c2cc3nccc(-c4cc(OC)c(OC)c(OC)c4)n3n2)cc(OC)c1OC | > 10 | > 10 | > 10 | > 10 | > 10 | 

Row | SMILES | IC50 [1] [µM] | IC50 [2] [µM] | IC50 [3] [µM] | IC50 [4] [µM] | IC50 [5] [µM] | further results
19 | Cc1ccc(-c2cc3nccc(-c4ccc(F)cc4)n3n2)cc1 | > 10 | > 10 | > 10 | > 10 | > 10 | 
20 | Cn1ccc2cc(-c3cc4nccc(-c5ccc(F)cc5)n4n3)ccc21 | 5.21 | 4.58 | 3.52 | 2.16 | 4.78 | 
21 | COc1cc(-c2ccnc3cc(-c4ccc(N5CCOCC5)cc4)nn23)cc(OC)c1OC | > 10 | > 10 | > 10 | > 10 | > 10 | 
22 | COc1cc(-c2ccnc3cc(-c4cn(C)c5ccccc45)nn23)cc(OC)c1OC | 0.399 | 0.095 | 1.34 | 0.762 | 0.185 | 
23 | COc1cc(-c2ccnc3cc(-c4cccc(C#N)c4)nn23)cc(OC)c1OC | > 10 | > 10 | > 10 | > 10 | > 10 | 
24 | COc1cc(-c2ccnc3cc(-c4ccc(C(F)(F)F)cc4)nn23)cc(OC)c1OC | 1.84 | 2.44 | 2.07 | 1.86 | 1.77 | 
25 | COc1cc(-c2ccnc3cc(-c4ccc(C(C)(C)C)cc4)nn23)cc(OC)c1OC | > 10 | > 10 | > 10 | > 10 | > 10 | 
26 | CCOC(=O)c1ccc(-c2cc3nccc(-c4cc(OC)c(OC)c(OC)c4)n3n2)cc1 | > 10 | > 10 | > 10 | > 10 | > 10 | 
27 | COc1cc(-c2ccnc3cc(-c4cccc(C)c4)nn23)cc(OC)c1OC | 4.23 | 1.08 | 5.73 | 6.15 | 2.22 | 
28 | COc1cc(C(=O)c2csc(-c3ccccc3)n2)cc(OC)c1OC |  |  |  |  |  | half-life at 0.5 µM [12]: 17 min; half-life at 0.5 µM [13]: < 5 min
29 | COc1cc(-c2ccnc3cc(-c4ccc5c(ccn5C)c4)nn23)cc(OC)c1OC | 0.019 | 0.003 | 0.015 | 0.039 | 0.048 | IC50 [14]: 6.7 µM; IC50 [15]: 6.4 µM; IC50 [16]: 6.7 µM; IC50 [17]: 5.7 µM; Activity [18]: Active; half-life at 0.5 µM [12]: 20 min; half-life at 0.5 µM [13]: 7 min
30 | COc1ccc(-c2cc3nccc(-c4cc(OC)c(OC)c(OC)c4)n3n2)cc1[N+](=O)[O-] | > 10 | > 10 | > 10 | > 10 | > 10 | 
31 | COc1cc(-c2ccnc3cc(-c4cn(CO)c5ccccc45)nn23)cc(OC)c1OC | 0.103 | 0.019 | 0.167 | 0.128 | 0.093 | 
32 | COc1cc(-c2ccnc3cc(-c4ccc5cc[nH]c5c4)nn23)cc(OC)c1OC | 0.125 | 0.023 | 0.17 | 0.187 | 0.055 | 
33 | COc1cc(-c2ccnc3cc(-c4ccc5c(cnn5C)c4)nn23)cc(OC)c1OC | 0.097 | 0.279 | 0.233 | 2.44 | 1.47 | 
34 | COc1cc(-c2ccnc3cc(-c4cn(C(=O)OC(C)(C)C)c5ccccc45)nn23)cc(OC)c1OC | 3.77 | 0.268 | 2.06 | 5.72 | 3.07 | 
35 | COc1ccc(-c2cc3nccc(-c4cc(OC)c(OC)c(OC)c4)n3n2)cc1N | 0.283 | 0.027 | 0.138 | 0.251 | 0.088 | 
36 | COc1cc(-c2ccnc3cc(-c4ccccc4)nn23)cc(OC)c1OC | 0.458 | 0.254 | 0.208 | 3.88 | 4.73 | 
